Published values collected from several papers.
CSNK1A1: Casein kinase I isoform alpha (CSNK1A1, Homo sapiens, UniProt P48729)
SLC22A12: Solute carrier family 22 member 12 (SLC22A12, Homo sapiens, UniProt Q96S37)
HDAC7: Histone deacetylase 7 (HDAC7, Homo sapiens, UniProt Q8WUI4)
HDAC10: Polyamine deacetylase HDAC10 (HDAC10, Homo sapiens, UniProt Q969S8)
PLA2G6: 85/88 kDa calcium-independent phospholipase A2 (PLA2G6, Homo sapiens, UniProt O60733)

SMILES	target	test	system	conditions	IC50 [µM]
N#Cc1ccn2nc(-c3ccc(F)cc3)c(-c3ccncc3)c2c1	CSNK1A1	enzyme activity, inhibitor, ADP detection	–	–	0.73
c1ccc(Cc2[nH]nc(-c3ccccn3)c2-c2ccnc3ccccc23)cc1	CSNK1A1	enzyme activity, inhibitor, ADP detection	–	–	3.5
NC(=O)c1nnn(Cc2cc(Cl)c(C(=O)c3ccc(Cl)cc3)c(Cl)c2)c1N	Cannabinoid receptor 2 (CNR2, Homo sapiens, UniProt P34972)	cAMP, antagonist	–	–	3.78
CC(C)(O)c1coc(S(=O)(=O)NC(=O)c2cc3ccccc3n2Cc2ccc(Br)c3ccccc23)c1	SLC22A12	transporter uptake, inhibitor, radiometric	–	–	9.76
Fc1ccc(-c2nc3cc(C4CC4)ccn3c2-c2ccncc2)cc1	CSNK1A1	enzyme activity, inhibitor, ADP detection	–	–	0.91
Cn1cc(-c2ccnc3ccccc23)c(-c2ccccn2)n1	CSNK1A1	enzyme activity, inhibitor, ADP detection	–	–	1.5
Cc1ccc(S(=O)(=O)NC(=O)c2cc3ccccc3n2Cc2ccc(C3CC3)c3ccccc23)cc1	SLC22A12	transporter uptake, inhibitor, radiometric	–	–	14
COc1ccc(N(Cc2csc(-c3ccccc3)n2)C(=O)CCCCCC(=O)NO)cc1	HDAC7	enzyme activity, inhibitor	–	–	> 10
Oc1ccc2c(-c3ccncc3)c(-c3ccc(F)cc3)nn2c1	CSNK1A1	enzyme activity, inhibitor, ADP detection	–	–	1.6
CC(C)NC(=O)COc1cccc(-c2nc(Nc3ccc4[nH]ncc4c3)c3ccccc3n2)c1	Solute carrier family 22 member 2 (SLC22A2, Homo sapiens, UniProt O15244)	transporter uptake, inhibitor, radiometric	HEK293	–	> 1
CN(CCCCCCNC(=O)CNc1cccc2c1C(=O)N(C1CCC(=O)NC1=O)C2=O)Cc1cn(Cc2ccc(C(=O)NO)cc2)c2ccccc12 (centres unmarked)	HDAC10	enzyme activity, inhibitor, fluorescence	–	–	0.007
O=C(NS(=O)(=O)c1ccccc1)c1cc2ccccc2n1Cc1ccc(Br)c2ccccc12	SLC22A12	transporter uptake, inhibitor, radiometric	–	–	12
COc1ccc(N(Cc2csc(-c3ccc(Br)cc3)n2)C(=O)CCCCCC(=O)NO)cc1	HDAC7	enzyme activity, inhibitor	–	–	> 10
Cc1ncc(-c2cc3cc(-c4c(C)ccc(O)c4C)cnc3[nH]2)cn1	Membrane-associated tyrosine- and threonine-specific cdc2-inhibitory kinase (PKMYT1, Homo sapiens, UniProt Q99640)	cell-free assay, TR-FRET	–	–	0.019
O=C(O)CCCCCCCC(=O)C(F)(F)F	PLA2G6	enzyme activity, inhibitor	–	–	352
c1ccc(-c2n[nH]cc2-c2ccncc2)nc1	CSNK1A1	enzyme activity, inhibitor, ADP detection	–	–	2.9
O=C(NO)c1ccc(Cn2cnc3c(Nc4ccc(Cl)cc4)ncnc32)cc1	HDAC7	enzyme activity, inhibitor	–	–	0.048
COc1ccn2nc(-c3ccc(F)cc3)c(-c3ccncc3)c2c1	CSNK1A1	enzyme activity, inhibitor, ADP detection	–	–	2.1
O=C1CCC(N2C(=O)c3cccc(NCC(=O)OCCCCc4cn(CCCCCCN5CCc6c(c7ccccc7n6Cc6ccc(C(=O)NO)cc6)C5)nn4)c3C2=O)C(=O)N1 (centres unmarked)	HDAC10	enzyme activity, inhibitor, fluorescence	–	–	0.017
O=CCCCCCCCC(=O)C(F)(F)F	PLA2G6	enzyme activity, inhibitor	–	–	41.2
CN(CCCCCCNC(=O)COc1ccc(C2CCC(=O)NC2=O)cc1)Cc1cn(Cc2ccc(C(=O)NO)cc2)c2ccccc12 (centres unmarked)	HDAC10	enzyme activity, inhibitor, fluorescence	–	–	0.012
CCc1oc2cc(F)ccc2c1C(=O)c1cc(Br)c(O)c(Br)c1	SLC22A12	transporter uptake, inhibitor, radiometric	–	oocytes	0.018
Fc1ccc(-c2nn3cccc(F)c3c2-c2ccncc2)cc1	CSNK1A1	enzyme activity, inhibitor, ADP detection	–	–	5.5
O=C(CCCCCCCCO)C(F)(F)F	PLA2G6	enzyme activity, inhibitor	–	–	12.7
O=C(NS(=O)(=O)c1ccccc1)c1cc2ccccc2n1Cc1ccc(C2CC2)c2ccccc12	SLC22A12	transporter uptake, inhibitor, radiometric	–	–	4.09
c1ccc(Cn2cc(-c3ccnc4ccccc34)c(-c3ccccn3)n2)cc1	CSNK1A1	enzyme activity, inhibitor, ADP detection	–	–	5.9
CCCc1ccn2c(-c3ccncc3)c(-c3ccc(F)cc3)nc2c1	CSNK1A1	enzyme activity, inhibitor, ADP detection	–	–	0.97
Fc1ccc(Cc2[nH]nc(-c3ccccn3)c2-c2ccnc3ccccc23)cc1	CSNK1A1	enzyme activity, inhibitor, ADP detection	–	–	11
O=C(c1ccc(OCCN2CCCCC2)cc1)c1c(-c2ccc(O)cc2)sc2cc(O)ccc12	Angiotensin-converting enzyme (Mus musculus, UniProt P09470)	enzyme activity, inhibitor	–	–	88.6
